Published values of several laboratories.
Lines come from different studies, so protocols differ.
Target: Aurora kinase A (AURKA, Homo sapiens, UniProt O14965)
Residues used in one study (O14965 1-403): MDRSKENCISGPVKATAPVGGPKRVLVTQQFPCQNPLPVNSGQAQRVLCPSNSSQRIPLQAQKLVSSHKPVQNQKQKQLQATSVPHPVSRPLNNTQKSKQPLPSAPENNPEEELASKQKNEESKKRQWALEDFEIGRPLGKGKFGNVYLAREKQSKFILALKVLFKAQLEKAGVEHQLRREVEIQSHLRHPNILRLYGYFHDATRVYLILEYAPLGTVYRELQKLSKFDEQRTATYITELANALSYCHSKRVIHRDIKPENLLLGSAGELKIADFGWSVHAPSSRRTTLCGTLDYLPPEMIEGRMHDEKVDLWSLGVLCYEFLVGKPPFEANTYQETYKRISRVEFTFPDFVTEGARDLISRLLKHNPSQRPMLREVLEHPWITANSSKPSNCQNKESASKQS

| Compound | assay | setting | measurement | result |
| --- | --- | --- | --- | --- |
| CCN(CC)c1ccc(C2=NNC(=O)CC2C)cc1[N+](=O)[O-] (centres unmarked) | enzyme activity, inhibitor | 10 µM | remaining activity | 93% |
| N#CC1(c2ccccn2)CCN(Cc2cc(C(=O)N3CCCC3)c(=O)n3ccccc23)CC1 | cell-free assay, competition with immobilised ligand | 1 µM | remaining binding | 90% |
| Cc1cc(NC(=O)c2cccc3cc(-c4cccc5[nH]nc(N)c45)ccc23)ccc1F | enzyme activity, inhibitor | 0.1 µM | activity vs control | 95% |
| O=C1Nc2ccc(Cl)cc2C1=Cc1cc(Cl)c(O)c(Cl)c1 | cell-free assay | 0.5 µM | remaining signal | 64.2% |
| Cc1ccc(C(=O)NCc2ccsc2)cc1C#Cc1cn(C(C)C)c2ncnc(N)c12 | enzyme activity, inhibitor | 1 µM | activity vs control | 50% |
| CN(c1ccnc(CNc2nc(Nc3ccc4c(c3)CC(=O)N4)ncc2C(F)(F)F)n1)S(C)(=O)=O | cell-free assay, competition with immobilised ligand | 1 µM | remaining binding | 14% |
| COc1cc(Cl)c(C(=O)N[C@@H](CN[C@H]2CC[C@@H](N)CC2)Cc2ccc(C#N)cc2)cc1-c1ccc(CN[C@H](C)c2ccc(C)cc2)o1 | enzyme activity, inhibitor | 1 µM | remaining activity | 98% |
| Cc1ccc(Nc2nccc(N(C)c3ccc4c(C)n(C)nc4c3)n2)cc1S(N)(=O)=O | enzyme activity, inhibitor | 10 µM | inhibition | 99% |
| CCN(CC)CCNC(=O)c1c(C)[nH]c(/C=C2\C(=O)Nc3ccc(F)cc32)c1C | enzyme activity, inhibitor | 0.1 µM | remaining activity | 83% |
| CC(C)c1ccc(NC(=O)c2cccs2)c(-c2nc3ccccc3[nH]c2=O)c1 | enzyme activity, inhibitor | 1 µM | activity vs control | 83% |
| N#CCCc1ccc2c(c1)-c1[nH]c3ccc([N+](=O)[O-])cc3c1CC(=O)N2 | cell-free assay | 0.5 µM | remaining signal | 78.7% |
| O=C(Nc1cnn(-c2csc(C(=O)NC3COC3)c2)c1)Nc1c(F)cccc1Cl | enzyme activity, inhibitor | 5 µM | remaining activity | 83.1% |
| CC(C)(O)[C@H]1CC[C@H](Nc2ccc3ncc(-c4cccc(C(F)(F)F)c4)n3n2)CC1 | enzyme activity, inhibitor | 1 µM | remaining activity | 96.1% |
| CNC(=O)Nc1ccc2c(c1)CC[C@@]21OC(=O)N(CC(=O)N(Cc2ccc(F)cc2)[C@@H](C)C(F)(F)F)C1=O | cell-free assay, competition with immobilised ligand | 1 µM | remaining binding | 80% |
| Cc1[nH]c(/C=C2\C(=O)Nc3ccc(F)cc32)c(C)c1C(=O)N[C@H]1CCN(C(=O)N(C)C)C1 | enzyme activity, inhibitor | 1 µM | remaining activity | 35% |
| Cn1c(=O)n(-c2ccc(C(C)(C)C#N)cc2)c2c3cc(-c4cnc5ccccc5c4)ccc3ncc21 | enzyme activity, inhibitor | 10 µM | remaining activity | 104% |

| Compound | assay | setting | measurement | result |
| --- | --- | --- | --- | --- |
| CC(C)(O)c1cncc(-c2nc3ccc(F)cc3n2C2CC2)c1 | cell-free assay, competition with immobilised ligand | 1 µM | remaining binding | 94% |
| CNC(=O)c1cc(Oc2ccc(NC(=O)Nc3ccc(Cl)c(C(F)(F)F)c3)cc2)ccn1 | enzyme activity, inhibitor | 10 µM | inhibition | 86% |
| C[C@@H]1CN(c2cc(-c3n[nH]c4ccc(OC5(C)CC5)cc34)ncn2)C[C@H](C)O1 | cell-free assay, competition with immobilised ligand | 0.1 µM | remaining binding | 94% |
| O=Nc1c(-c2c(O)[nH]c3ccccc23)[nH]c2ccccc12 | cell-free assay | 0.5 µM | remaining signal | 21.3% |
| COc1cc(-c2cn(C3CCc4c(F)cccc4N(CC(F)(F)F)C3=O)nn2)ccc1-n1cnc(C)c1 (centres unmarked) | cell-free assay, competition with immobilised ligand | 1 µM | remaining binding | 100% |
| COc1cc2ncnc(Nc3ccc(Oc4ccccc4)c(C)c3C)c2cc1OC | enzyme activity, inhibitor | 1 µM | inhibition | 13% |
| Cc1ccc(C(=O)Nc2ccc(CN3CCN(C)CC3)c(C(F)(F)F)c2)cc1C#Cc1cnc2cccnn12 | enzyme activity, inhibitor | 23.5 nM | remaining activity | 97% |
| Nc1ncnc2occ(-c3ccc(NC(=O)Nc4cc(C(F)(F)F)ccc4F)cc3)c12 | enzyme activity, inhibitor | 20 µM | remaining activity | 0.1% |
| COc1cc(Nc2cnc(C#N)c(O[C@H](C)CN(C)C)n2)ncc1-c1cnn(C)c1 | enzyme activity, inhibitor, radiometric | 10 µM | remaining activity | 48% |
| CC(C)(C)c1nc2c(s1)c1nc(N)ncc1c1ccc(NS(=O)(=O)c3c(F)cccc3F)c(F)c12 | enzyme activity, inhibitor, radiometric | 1 µM | remaining activity | 103% |
| COc1cc(/C=C/C(=O)CC(=O)/C=C/c2ccc(O)c(OC)c2)ccc1O | enzyme activity, inhibitor | 1 µM | activity vs control | 85% |
| CCN(CC)CCNC(=O)c1c(C)[nH]c(/C=C2\C(=O)Nc3ccc(F)cc32)c1C | enzyme activity, inhibitor | 10 µM | inhibition | 84% |
| O=C(Nc1cnc(Oc2ccc(F)cc2)nc1)N1CCc2ncccc2[C@@H]1c1ccc(F)cc1 | cell-free assay, competition with immobilised ligand | 1 µM | remaining binding | 100% |
| CS(=O)(=O)Nc1cccc(-c2csc(NC(=O)CSc3nc4nccnc4c(=O)n3CCc3ccccc3)n2)c1 | enzyme activity, inhibitor | 10 µM | inhibition | 0% |
| CCC(=N\O)/C(C)=C/c1ccc(F)cc1 | cell-free assay, competition with immobilised ligand | 1 µM | remaining binding | 100% |
| Cc1sc(C(=O)NC2COC2)cc1-n1cc(NC(=O)Nc2c(F)cccc2Cl)cn1 | enzyme activity, inhibitor | 10 µM | remaining activity | 88.4% |
